Source: ChEMBL document CHEMBL1135242, “Tricyclic isoxazoles are novel inhibitors of the multidrug resistance protein (MRP1)” (Bioorg Med Chem Lett, 2002)

Key:
HeLa = experiment: Competitive inhibition of [3H]LTC4 uptake by MRP1 expressing HeLa-T5 cell membranes; format: functional, Homo sapiens
[1] = Selectivity ratio of average EC50 values was calculated in HL60/ADR cell line and HL60/Vinc cell line; format: functional, HL-60
Procedure, shortened: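 Resistance reversal in MRP1-overexpressing HL60/Adr and P-gp-overexpressing HL60/Vinc cells. Modulator EC50 is the concentration-dependent enhancement of the antiproliferative response to an IC20 concentration of doxorubicin. Cell number is read by alamarBlue reduction. Ratio is the average EC50 in HL60/Vinc divided by the average EC50 in HL60/Adr.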

[2] = target: MRP1 (ABCC1, Homo sapiens); experiment: In vitro for its inhibitory activity against MRP1-transfected HeLa-T5 cell line in the presence of doxorubicin

SMILES | EC50 (HeLa) [µM] | EC50 [2] [µM] | Ratio [1]
Cc1ccc(NC(=O)Cc2cccc(-n3c(=O)c4c(C)onc4c4c(Cl)cccc43)c2)cc1 | – | 3.7 | –
Cc1onc2c1c(=O)n(-c1cccc(CC(=O)Nc3ccc(C#N)cc3)c1)c1cccc(Cl)c21 | – | 4.9 | –
COc1cc(NC(=O)Cc2cccc(-n3c(=O)c4c(C)onc4c4c(Cl)cccc43)c2)cc(OC)c1OC | 1.8 | – | –
Cc1onc2c1c(=O)n(-c1cccc(CC(=O)Nc3ccc(C(F)(F)F)cc3)c1)c1cccc(Cl)c21 | – | > 10 | –
COc1cc(NC(=O)Cc2cccc(-n3c(=O)c4c(C)onc4c4c(Cl)cccc43)c2)cc(OC)c1O | 1.7 | 1.3 | 14
COc1cc(C(=O)NCc2cccc(-n3c(=O)c4c(C)onc4c4c(Cl)cccc43)c2)cc(OC)c1OC | – | 1.13 | –

Second part, led by results:

EC50 (HeLa) [µM] | EC50 [2] [µM] | SMILES | Ratio [1]
4.2 | – | COc1cc(N(C)C(=O)Cc2cccc(-n3c(=O)c4c(C)onc4c4c(Cl)cccc43)c2)cc(OC)c1OC | 4
– | 2.3 | Cc1onc2c1c(=O)n(-c1cccc(CC(=O)Nc3ccccc3)c1)c1cccc(Cl)c21 | –
4.4 | – | COc1cc(OCCc2cccc(-n3c(=O)c4c(C)onc4c4c(Cl)cccc43)c2)cc(OC)c1OC | 14
